# Results: ChEMBL document CHEMBL1148119, “Monoterpene hydroperoxides with trypanocidal activity from Chenopodium ambrosioides” (J Nat Prod, 2002)
# Active and inactive are the calls of the source. The rule behind the calls is not given here.
# What was measured:
# Trypanosoma cruzi [1] = assay: Antitrypanosomal activity against Trypanosoma cruzi trypomastigotes infected in human HeLa cells assessed as inhibition of infection at 1 ug/mL after 4 days by HeLa cell-infection assay; type: functional; parameters: scale not given: the % may be the effect or the level left
# Outline: (§1)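 HeLa cells (5 × 10^3 cells/mL/well) grown on coverslips 2 days at 37 °C, 5% CO2, then infected with T. cruzi trypomastigotes (1.2 × 10^4 parasites/well). Compound in ethanol (10 µL) added right after infection. Day 4: fixed, Diff-Quik stained, mounted. >200 host cells in random fields scored for % infected cells (>1 amastigote) and mean amastigotes per infected cell. Mean ± SE.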
# Trypanosoma cruzi [2] = assay: Antitrypanosomal activity against Trypanosoma cruzi trypomastigotes infected in human HeLa cells assessed as number of amastigotes per infected cell at 1 ug/mL after 4 days by HeLa cell-infection assay; type: functional; outline: as §1
# Trypanosoma cruzi [3] = assay: Antitrypanosomal activity against Trypanosoma cruzi trypomastigotes infected in human HeLa cells assessed as infection rate at 1 ug/mL after 4 days by HeLa cell-infection assay; type: functional; outline: as §1
# Trypanosoma cruzi [4] = assay: Trypanocidal activity against Trypanosoma cruzi Tulahuen epimastigotes assessed as minimal lethal concentration after 24 hrs; type: functional
# Outline: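 Tulahuen epimastigotes kept in GIT medium with hemin (12.4 µM). Parasites in medium (10 µL) incubated with sample in EtOH (5 µL) plus autoclaved saline (185 µL) for 24 h. Motility checked by microscopy (×100). MLC taken as minimum lethal concentration. Duplicates; gentian violet positive control.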
# Trypanosoma cruzi [5] = assay: Antitrypanosomal activity against Trypanosoma cruzi trypomastigotes infected in human HeLa cells assessed as inhibition of amastigotes proliferation at 1 ug/mL after 4 days by HeLa cell-infection assay; type: functional, organism-based; outline: as §1
# HeLa = assay: Cytotoxicity against human HeLa cells at 10 ug/mL; type: cell-based
# Trypanosoma cruzi [6] = assay: Trypanocidal activity against Trypanosoma cruzi Tulahuen epimastigotes up to 400 uM after 24 hrs; type: functional, organism-based
# Outline: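 Tulahuen epimastigotes maintained in GIT medium with hemin (12.4 μM). Parasite suspension incubated 24 h with sample in EtOH plus autoclaved saline. Motility checked by microscopy (×100) and minimum lethal concentration (MLC) recorded. Duplicate assays; gentian violet positive control.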
Structure (SMILES),Activity (Trypanosoma cruzi [1]),Activity (Trypanosoma cruzi [2]),Activity (Trypanosoma cruzi [3]),MLC (Trypanosoma cruzi [4]),Activity (Trypanosoma cruzi [5]),Activity (HeLa),Activity (Trypanosoma cruzi [6])
C=C(C)[C@H]1CCC(=C)[C@H](OO)C1,63%,18.6,4.4%,1.6 µM,inactive,Toxic,
C=C(C)[C@H]1CCC(=C)[C@@H](OO)C1,,,,1.2 µM,,,
CN(C)c1ccc(C(=C2C=CC(=[N+](C)C)C=C2)c2ccc(N(C)C)cc2)cc1.[Cl-] [GENTIAN VIOLET],,,,6.3 µM,,,
C=C(C)[C@H]1CCC(=C)[C@H](O)C1,,,,,,,inactive
CC(C)C12C=CC(C)(CC1)OO2 (stereo unspecified) [ASCARIDOLE],,22.8,8.5%,23 µM,inactive,,
C=C(C)[C@@H]1C=C[C@](C)(O)CC1,,,,,,,inactive
C=C(C)[C@@H]1C=C[C@@](C)(O)CC1,,,,,,,inactive
Oc1ncnc2[nH]ncc12 [ALLOPURINOL],,10.9,7%,,inactive,,
C=C(C)[C@@H]1C=C[C@](C)(OO)CC1,88%,19.1,1.5%,3.1 µM,inactive,Toxic,
C=C(C)[C@H]1CCC(=C)[C@@H](O)C1,,,,,,,inactive
C=C(C)[C@@H]1C=C[C@@](C)(OO)CC1,Active,12,0.13%,0.8 µM,inactive,Toxic,
